In ChEMBL document CHEMBL4665711, “Synthesis of (Z)-3-(arylamino)-1-(3-phenylimidazo[1,5-a]pyridin-1-yl)prop-2-en-1-ones as potential cytotoxic agents” (Bioorg Med Chem Lett, 2020):
Activity calls are given as the source filed them. No cut-off for these calls is given here.

Key:
[1] = tested on: HCT-116; experiment: Induction of cell cycle arrest in human HCT-116 cells assessed as G0/G1 phase at 2.5 uM incubated for 48 hrs by propidium iodide based flow cytometry analysis (reference value: 28.2 %); format: functional
[2] = tested on: HCT-116; experiment: Induction of cell cycle arrest in human HCT-116 cells assessed as G0/G1 phase at 1 uM incubated for 48 hrs by propidium iodide based flow cytometry analysis (reference value: 28.2 %); format: functional
[3] = tested on: HCT-116; experiment: Induction of cell cycle arrest in human HCT-116 cells assessed as sub-G1 phase at 1 uM incubated for 48 hrs by propidium iodide based flow cytometry analysis (reference value: 2.1 %); format: functional
[4] = tested on: HCT-116; experiment: Induction of apoptosis in human HCT-116 cells assessed as increase in DNA breakdown incubated for 24 hrs by acridine orange staining based microscopic analysis; format: functional, cell-based; settings: dose microM 0.5-2.5, time 24.0 hrs
Outline: (§1)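 HCT-116 cells were incubated at 0.5, 1.0 and 2.5 µM for 24 h and stained with acridine orange. Green fluorescence (excitation 480-490 nm), chromatin distribution and blebbing were inspected microscopically at 200× against untreated controls.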

[5] = tested on: HCT-116; experiment: Induction of cell cycle arrest in human HCT-116 cells assessed as sub-G1 phase at 2.5 uM incubated for 48 hrs by propidium iodide based flow cytometry analysis (reference value: 2.1 %); format: functional
[6] = tested on: HCT-116; experiment: Induction of apoptosis in human HCT-116 cells assessed as late apoptotic cells at 0.5 uM incubated for 48 hrs by annexin-V and propidium iodide staining based flow cytometry analysis (reference value: 1.48 %); format: functional
[7] = tested on: HCT-116; experiment: Induction of mitochondrial membrane potential loss in human HCT-116 cells assessed as cells with depolarized mitochondria by measuring increase in J-monomer green fluorescence intensity at 2.5 uM incubated for 48 hrs by JC1 staining based flow cytometry analysis (reference value: 12.53 %); format: functional
[8] = tested on: HCT-116; experiment: Induction of apoptosis in human HCT-116 cells assessed as viable cells at 0.5 uM incubated for 48 hrs by annexin-V and propidium iodide staining based flow cytometry analysis (reference value: 96.29 %); format: functional; settings: read-out: Activity
[9] = tested on: HCT-116; experiment: Induction of apoptosis in human HCT-116 cells assessed as necrotic cells at 0.5 uM incubated for 48 hrs by annexin-V and propidium iodide staining based flow cytometry analysis (reference value: 0.36 %); format: functional
[10] = tested on: HCT-116; experiment: Induction of apoptosis in human HCT-116 cells assessed as viable cells at 1 uM incubated for 48 hrs by annexin-V and propidium iodide staining based flow cytometry analysis (reference value: 96.29 %); format: functional; settings: read-out: Activity
[11] = tested on: HCT-116; experiment: Induction of mitochondrial membrane potential loss in human HCT-116 cells assessed as cells with depolarized mitochondria by measuring increase in J-monomer green fluorescence intensity at 1 uM incubated for 48 hrs by JC1 staining based flow cytometry analysis (reference value: 12.53 %); format: functional
[12] = tested on: HCT-116; experiment: Induction of apoptosis in human HCT-116 cells assessed as necrotic cells at 2.5 uM incubated for 48 hrs by annexin-V and propidium iodide staining based flow cytometry analysis (reference value: 0.36 %); format: functional
[13] = tested on: HCT-116; experiment: Induction of apoptosis in human HCT-116 cells assessed as membrane blebbing at 0.5 to 2.5 uM incubated for 24 hrs by acridine orange staining based microscopic analysis; format: functional, cell-based; settings: dose microM 0.5-2.5, time 24.0 hrs; outline: as §1
[14] = tested on: HCT-116; experiment: Induction of apoptosis in human HCT-116 cells assessed as necrotic cells at 1 uM incubated for 48 hrs by annexin-V and propidium iodide staining based flow cytometry analysis (reference value: 0.36 %); format: functional
[15] = tested on: HCT-116; experiment: Induction of cell cycle arrest in human HCT-116 cells assessed as S phase at 1 uM incubated for 48 hrs by propidium iodide based flow cytometry analysis (reference value: 7.8 %); format: functional
[16] = tested on: HCT-116; experiment: Induction of cell cycle arrest in human HCT-116 cells assessed as G2/M phase at 2.5 uM incubated for 48 hrs by propidium iodide based flow cytometry analysis (reference value: 15.3 %); format: functional
[17] = tested on: HCT-116; experiment: Induction of apoptosis in human HCT-116 cells assessed as early apoptotic cells at 0.5 uM incubated for 48 hrs by annexin-V and propidium iodide staining based flow cytometry analysis (reference value: 1.87 %); format: functional
[18] = tested on: HCT-116; experiment: Induction of mitochondrial membrane potential loss in human HCT-116 cells assessed as cells with hyperpolarized mitochondria by measuring decrease in J-aggregates red fluorescence intensity at 1 uM incubated for 48 hrs by JC1 staining based flow cytometry analysis (reference value: 86.42 %); format: functional; set-up: scale not given: the % may be the effect or the level left
[19] = tested on: HCT-116; experiment: Induction of apoptosis in human HCT-116 cells assessed as early apoptotic cells at 1 uM incubated for 48 hrs by annexin-V and propidium iodide staining based flow cytometry analysis (reference value: 1.87 %); format: functional
[20] = tested on: HCT-116; experiment: Induction of mitochondrial membrane potential loss in human HCT-116 cells assessed as cells with hyperpolarized mitochondria by measuring decrease in J-aggregates red fluorescence intensity at 0.5 uM incubated for 48 hrs by JC1 staining based flow cytometry analysis (reference value: 86.42 %); format: functional; set-up: scale not given: the % may be the effect or the level left
[21] = tested on: HCT-116; experiment: Cytotoxicity against human HCT-116 cells assessed as reduction in cell viability at 0.5 to 2.5 uM incubated for 48 hrs by phase contrast microscopy; format: functional, cell-based; settings: dose microM 0.5-2.5, time 48.0 hrs
[22] = tested on: HCT-116; experiment: Induction of mitochondrial membrane potential loss in human HCT-116 cells assessed as cells with hyperpolarized mitochondria by measuring decrease in J-aggregates red fluorescence intensity at 2.5 uM incubated for 48 hrs by JC1 staining based flow cytometry analysis (reference value: 86.42 %); format: functional; set-up: scale not given: the % may be the effect or the level left
[23] = tested on: HCT-116; experiment: Induction of apoptosis in human HCT-116 cells assessed as late apoptotic cells at 2.5 uM incubated for 48 hrs by annexin-V and propidium iodide staining based flow cytometry analysis (reference value: 1.48 %); format: functional
[24] = tested on: HCT-116; experiment: Induction of apoptosis in human HCT-116 cells assessed as early apoptotic cells at 2.5 uM incubated for 48 hrs by annexin-V and propidium iodide staining based flow cytometry analysis (reference value: 1.87 %); format: functional
[25] = tested on: HCT-116; experiment: Induction of apoptosis in human HCT-116 cells assessed as reduction in green fluorescence intensity at 0.5 to 2.5 uM incubated for 24 hrs by acridine orange staining based microscopic analysis; format: functional, cell-based; settings: dose microM 0.5-2.5, time 24.0 hrs; outline: as §1
[26] = tested on: HCT-116; experiment: Induction of mitochondrial membrane potential loss in human HCT-116 cells assessed as cells with depolarized mitochondria by measuring increase in J-monomer green fluorescence intensity at 0.5 uM incubated for 48 hrs by JC1 staining based flow cytometry analysis (reference value: 12.53 %); format: functional
[27] = tested on: BT-474; experiment: Cytotoxicity against human BT-474 cells assessed as reduction in cell viability incubated for 48 hrs by MTT assay; format: functional, cell-based; settings: BT-474, 48 h
Outline: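 Cancer cell lines were exposed to drug for 48 h, and the 50% inhibitory concentration was determined. Values are averages of three individual experiments. A549, HCT-116, BT-474 and MDA-MB-231 are human lines; B16F10 is a murine melanoma line.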

[28] = tested on: HCT-116; experiment: Induction of cell cycle arrest in human HCT-116 cells assessed as G2/M phase at 0.5 uM incubated for 48 hrs by propidium iodide based flow cytometry analysis (reference value: 15.3 %); format: functional
[29] = tested on: HCT-116; experiment: Induction of cell cycle arrest in human HCT-116 cells assessed as sub-G1 phase at 0.5 uM incubated for 48 hrs by propidium iodide based flow cytometry analysis (reference value: 2.1 %); format: functional
[30] = tested on: HCT-116; experiment: Induction of apoptosis in human HCT-116 cells assessed as late apoptotic cells at 1 uM incubated for 48 hrs by annexin-V and propidium iodide staining based flow cytometry analysis (reference value: 1.48 %); format: functional

O=C(/C=C\Nc1ccc(Cl)cc1)c1nc(-c2ccc(F)cc2)n2ccccc12
Activity [1]: 41.9%
Activity [2]: 38.7%
Activity [3]: 1.9%
Activity [4]: Dose-dependent effect
Activity [5]: 1.6%
Activity [6]: 5.7%
Activity [7]: 20.68%
viability at 0.5 µM [8]: 87.5%
Activity [9]: 0.68%
viability at 1 µM [10]: 85.8%
Activity [11]: 20.53%
Activity [12]: 13.3%
Activity [13]: Active
Activity [14]: 3.49%
Activity [15]: 9.7%
Activity [16]: 15.6%
Activity [17]: 6.17%
Activity [18]: 78.07%
Activity [19]: 3.78%
Activity [20]: 85.48%
Activity [21]: Active
Activity [22]: 76.3%
Activity [23]: 6.97%
Activity [24]: 2.29%
Activity [25]: Active
Activity [26]: 13.5%
IC50 [27]: 7.03 µM
Activity [28]: 15%
Activity [29]: 1.2%
Activity [30]: 6.94%
